In PMC11482939 (bioRxiv, 2025):
“Also recorded” adds a separate entry of the source. Where two headings read alike, the source gives them in different places.

What was measured:
[1] = system: UM cell lines (MP41, MP38, MP46); assay: Concentration-response cell viability, UM cell lines overall; assay type: cell-based, human; conditions: 72 h
WS1 fibroblast cell line = assay: Viability assay on non-cancerous fibroblasts; assay type: cell-based; conditions: for IC50: Fibroblast, read-out: fibroblast IC50; for fold higher IC50 / lower toxicity for non-cancerous cells than for UM cells: WS1 fibroblast IC50 vs UM IC50
Summary of the method: (§1)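 Cells treated 72 h with a 10-point 1:3 dilution series from nominal 10 μM top (one compound started at 300 nM), n = 4. Viability read by CellTiter-Glo ATP luminescence and normalized to 0.1% DMSO controls. IC50 and % viability derived by four-parameter log(inhibitor) vs. response fit with variable slope.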

[2] = system: MP41 metastatic UM xenograft; assay: Metastatic UM xenograft mouse model; assay type: in vivo, NSG mice; conditions: for survival in comparison with the vehicle group: log-rank test, p > 0.10
Summary of the method: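 Female NSG mice, 16 weeks old, given 1 × 10^5 FACS-sorted RFP-luciferase-transduced MP41 cells via tail vein; n = 10 per group, randomized. From day 7, test compound dosed at 2 mg/kg IP weekly. Weekly IVIS imaging 10 min after 150 mg/kg IP d-luciferin. Endpoint was >20% weight loss or health decline; organs imaged ex vivo; survival compared by log-rank.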

[3] = system: MP41 cells extracted from mouse liver metastases; assay: Ex vivo resistance testing of UM cells from mouse liver metastases; assay type: cell-based, human; conditions: relative to cells from vehicle group
Summary of the method: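 Liver tissue from treated and vehicle mice minced and digested overnight at 4°C in D-MEM with 400 U/mL type IV collagenase and 0.5 μg/mL amphotericin B. Cells grown in UM medium, confirmed as MP41 by RFP fluorescence, then given 10-point 1:3 dilution series for 72 h. Viability read by CellTiter-Glo ATP luminescence relative to 0.1% DMSO.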

MP41 and MP38 cells = assay: HDAC3 / HDAC8 inhibitor concentration-response testing; assay type: cell-based, human; conditions: alone or in combination
Summary of the method: as §1

UM cells = assay: Synergy testing of romidepsin and quisinostat with other hit compounds; assay type: cell-based, human; conditions: plus EC20 of other candidate compound
[4] = system: UM cell lines, including UMM66 cells; assay: Romidepsin from two sources in UM cell lines including UMM66; assay type: cell-based; conditions: Homo sapiens, read-out: IC50 in all UM cell lines including UMM66
[5] = Homo sapiens, read-out: UM IC50, UM cell lines, 72 h
[6] = read-out: UM IC50, UM cell lines

## CC[C@@]1(O)C(=O)OCc2c1cc1n(c2=O)Cc2cc3ccccc3nc2-1 [(S)-(+)-Camptothecin]
[1]; Homo sapiens, read-out: UM IC50
  IC50: ~334 nM

## COc1ccc(-c2nc(N3CCOCC3)c3sc(CN(C)c4ncc(C(=O)NO)cn4)cc3n2)cn1 [Fimepinostat]
WS1 fibroblast cell line
  IC50: ~55 nM
  fold higher IC50 / lower toxicity for non-cancerous cells than for UM cells: 4- to 5 fold
[1]; [5]
  IC50: ~11 nM

## Nc1ccn([C@@H]2O[C@H](CO)[C@@H](O)C2(F)F)c(=O)n1 [Gemcitabine]
[1]; [5]
  IC50: ~493 nM

## CCS(=O)(=O)Nc1ccc(Oc2ccc(F)cc2F)c(-c2cn(C)c(=O)c3[nH]ccc23)c1 [Mivebresib]
WS1 fibroblast cell line
  IC50: > 10000 nM
[2]; femur, spinal cord
  metastases detected in organs (ex vivo IVIS): prevented the development of detectable spinal cord and femur metastases
[3]
  acquired drug resistance after long-term in vivo treatment: No significant resistance was detected
[1]; [5]
  IC50: ~125 nM

## COc1ccc(Cn2ccc3ccc(C(=O)NO)cc32)cc1 [PCI-34051]
MP41 and MP38 cells
  potency of HDAC3 / HDAC8 inhibitor: neither was potent

## Cc1[nH]c2ccccc2c1CCNCc1ccc(/C=C/C(=O)NO)cc1 [Panobinostat]
WS1 fibroblast cell line
  IC50: ~124 nM
  fold higher IC50 / lower toxicity for non-cancerous cells than for UM cells: 4- to 5 fold
[1]; [5]
  IC50: ~26 nM

## COc1cc([C@@H]2c3cc4c(cc3[C@H](O)[C@H]3COC(=O)[C@H]23)OCO4)cc(OC)c1OC [Podofilox]
[1]; [5]
  IC50: ~9.36 nM

## Cn1cc(CNCC2CCN(c3ncc(C(=O)NO)cn3)CC2)c2ccccc21 [Quisinostat]
WS1 fibroblast cell line
  IC50: ~118 nM
  fold higher IC50 / lower toxicity for non-cancerous cells than for UM cells: approximately 9 fold
[2]
  survival in comparison with the vehicle group: did not significantly improve survival rates
[3]
  acquired drug resistance after long-term in vivo treatment: No significant resistance was detected
UM cells
  synergy with the other 16 compounds: did not find significant synergy
[1]; [5]
  IC50: ~14 nM

## Nc1cc(F)ccc1NC(=O)/C=C/c1cnn(C/C=C/c2ccccc2)c1 [RGFP966]
MP41 and MP38 cells
  potency of HDAC3 / HDAC8 inhibitor: neither was potent

## C/C=C1\NC(=O)[C@H]2CSSCC/C=C/[C@H](CC(=O)N[C@H](C(C)C)C(=O)N2)OC(=O)[C@H](C(C)C)NC1=O [Romidepsin]
[4]
  IC50: 2.4 to 5.7 nM
[2]
  survival in comparison with the vehicle group: did not significantly improve survival rates; also recorded: did not improve the survival rate
[3]
  acquired drug resistance after long-term in vivo treatment: No significant resistance was detected
UM cells
  synergy with the other 16 compounds: did not find significant synergy
[1]; [5]
  IC50: ~3.5 nM

## CC(C)C[C@H](NC(=O)[C@H](Cc1ccccc1)NC(=O)c1cnccn1)B(O)O [Velcade]
WS1 fibroblast cell line
  IC50: ~57 nM
[1]; [5]
  IC50: ~7.6 nM
[1]; [6]
  IC50: ~8 nM

## Cucurbitacin B
[1]; [6]
  IC50: ~37.9 nM
